Data on 37 sequences can be found in the array DNA melting data of Ke et al. (doi:10.1101/2024.01.08.574731).

Data set [1] in a line: folding enthalpy; higher = less favourable; fluorescence melt of hairpins on a sequencing array, two-state fit. As to conditions: sodium 0.088 M. Put shortly:
(§1)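 Melting temperature and folding enthalpy were derived from bootstrapped two-state fits. The fitted temperatures were raised by 9.35 °C to agree with UV melts, and four replicates were combined by inverse variance. The underlying data were Cy3 fluorescence images of library hairpins, with annealed Cy3 and quencher oligos, on a sequenced MiSeq flow cell in 50 mM Na-HEPES pH 8.0, 25 mM NaCl, taken in 2.5 °C steps up to 60 °C, normalised to pre-quench Cy3 and to control constructs.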

Data set [2] in a line: melting temperature; fluorescence melt of hairpins on a sequencing array, two-state fit, raised by 9.35 °C to match UV melts. Conditions: sodium 0.088 M. A digest of the protocol: as §1

With GACTTTGGAAACGAAGTC (((((.(....).))))), the folding enthalpy in data set [1] is -29.4 kcal/mol. For the same sequence, in data set [2], the Tm stood at 44.6 °C.

In the case of GAGAAACGAAAGTTCCTC (((.(((....))).))), in data set [1], the folding enthalpy is -27 kcal/mol. The Tm in data set [2] was 36.5 °C.

Take GAGAACGAAAGTTCGCTC ((((((....)))..))): in data set [1], the folding enthalpy is -19.8 kcal/mol. In data set [2], the Tm is 53.6 °C.

Regarding GAGAACGAAAGTTTCTC ((((((....))).))), the folding enthalpy in data set [1] is -25.1 kcal/mol. For the same sequence, the Tm in data set [2] was 43.5 °C.

GAGAACGAAAGTTTGCTC ((((((....)))..))): the folding enthalpy in data set [1] is -16.8 kcal/mol. For the same sequence, the Tm in data set [2] came to 28.6 °C.

For the sequence GAGAACGGAAACGTCCTC (((.(((....))).))), the folding enthalpy in data set [1] is -24.5 kcal/mol. Also, the Tm in data set [2] was 40.2 °C.

Regarding GAGAACGGAAACGTTCCC (.(((((....))))).), the folding enthalpy in data set [1] is -11.9 kcal/mol. In data set [2], the Tm came out at 40 °C.

Consider GAGAAGGGAAACCTCCTC (((.(((....))).))), for which the folding enthalpy in data set [1] is -17.7 kcal/mol. Moreover, in data set [2], the Tm came to 28.8 °C.

For the sequence GAGAATGGAAACATTCCC (.(((((....))))).), the folding enthalpy in data set [1] is -19.6 kcal/mol. The Tm in data set [2] turned out to be 31.2 °C.

GAGACAACGAAAGTTCTC (((..(((....)))))): the folding enthalpy in data set [1] is -20.4 kcal/mol. In data set [2], the Tm was 28.3 °C.

For GAGACACGAAAGTGCCTC (((.(((....))).))), the folding enthalpy in data set [1] was -33.4 kcal/mol. Further, the Tm in data set [2] amounted to 51.3 °C.

As to GAGACAGCGAAAGCTCTC (((..(((....)))))), in data set [1], the folding enthalpy was -9.49 kcal/mol. In addition, in data set [2], the Tm was 45.5 °C.

Consider GAGACCCGAAAGGGACTC (((.(((....))).))), for which the folding enthalpy in data set [1] is -32.4 kcal/mol. Moreover, the Tm in data set [2] stood at 57.6 °C.

With GAGACCGAAAGGTCCTC ((((((....))).))), the folding enthalpy in data set [1] was -10.4 kcal/mol. Further, the Tm in data set [2] stood at 53.6 °C.

With GAGACCGAAAGGTGACTC ((((((....)))..))), the folding enthalpy in data set [1] is -13.8 kcal/mol. In addition, in data set [2], the Tm worked out at 35.6 °C.

GAGACCGGAAACGGCCTC (((.(((....))).))): in data set [1], the folding enthalpy was -28.1 kcal/mol. Besides, the Tm in data set [2] is 50.8 °C.

For the sequence GAGACCGGAAACGGTCCC (.(((((....))))).), the folding enthalpy in data set [1] is -10.2 kcal/mol. Further, the Tm in data set [2] is 46.9 °C.

In the case of GAGACCGGAAACGGTTTC ((.((((....)))).)), the folding enthalpy in data set [1] was -22.5 kcal/mol. The Tm in data set [2] was 49.5 °C.

As to GAGACGGGAAACCGCCTC (((.(((....))).))), the folding enthalpy in data set [1] was -33.7 kcal/mol. The Tm in data set [2] is 49.1 °C.

With GAGAGAGGAAACCCTCTC (((((.(....).))))), the folding enthalpy in data set [1] was -20.2 kcal/mol. The Tm in data set [2] stood at 42.5 °C.

In the case of GAGAGAGGAAACTCTCCC (.(((((....))))).), the folding enthalpy in data set [1] is -17 kcal/mol. In addition, the Tm in data set [2] came out at 37 °C.

GAGAGCGAAAGCTAACTC ((((((....)))..))): the folding enthalpy in data set [1] is -12.7 kcal/mol. In addition, in data set [2], the Tm was 33 °C.

Regarding GAGAGCGAAAGCTCACTC ((((((....)))..))), the folding enthalpy in data set [1] was -12 kcal/mol. The Tm in data set [2] was 55.5 °C.

Take GAGAGCGAAAGCTCGCTC ((((((....)))..))): the folding enthalpy in data set [1] was -13 kcal/mol. Further, the Tm in data set [2] was determined as 66.9 °C.

As for GAGAGCGAAAGCTGACTC ((((((....)))..))), in data set [1], the folding enthalpy was -13.3 kcal/mol. In data set [2], the Tm was 32.3 °C.

As to GAGAGCGAAAGCTGCCTC ((((((....)))..))), the folding enthalpy in data set [1] was -11.1 kcal/mol. The Tm in data set [2] amounted to 27.4 °C.

Regarding GAGAGCGAAAGCTGGCTC ((((((....)))..))), the folding enthalpy in data set [1] was -13.5 kcal/mol. Moreover, the Tm in data set [2] worked out at 37.2 °C.

With GAGAGCGAAAGCTTCTC ((((((....))).))), the folding enthalpy in data set [1] was -21.9 kcal/mol. Moreover, in data set [2], the Tm came out at 48 °C.

For GAGAGCGCGAAAGCGCTC (((..(((....)))))), in data set [1], the folding enthalpy is -6.4 kcal/mol. The Tm in data set [2] stood at 63.2 °C.

Consider GAGAGGCCGAAAGGCCTC (((..(((....)))))), for which, in data set [1], the folding enthalpy was -7.49 kcal/mol. In addition, the Tm in data set [2] was found to be 65.9 °C.

GAGAGGCGAAAGCCCCTC (((.(((....))).))): the folding enthalpy in data set [1] was -17.3 kcal/mol. In addition, the Tm in data set [2] is 51.7 °C.

For the sequence GAGAGGGAAACCTCTC ((((((....)))))), in data set [1], the folding enthalpy was -36.2 kcal/mol. Besides, the Tm in data set [2] was determined as 55.3 °C.

Regarding GAGAGTACGAAAGTACTC (((..(((....)))))), in data set [1], the folding enthalpy is -11.7 kcal/mol. Also, in data set [2], the Tm came out at 55.2 °C.

Turning to GAGAGTGGAAACACTCCC (.(((((....))))).), the folding enthalpy in data set [1] was -13.7 kcal/mol. For the same sequence, the Tm in data set [2] was determined as 38.1 °C.

Regarding GAGATAGAAATATCTC ((((((....)))))), the folding enthalpy in data set [1] was -26.9 kcal/mol. Further, the Tm in data set [2] turned out to be 39 °C.

GAGATAGCGAAAGCTCTC (((..(((....)))))): the folding enthalpy in data set [1] is -15.9 kcal/mol. In data set [2], the Tm turned out to be 40 °C.

In the case of GAGATAGGAAACTATCCC (.(((((....))))).), in data set [1], the folding enthalpy is -16.4 kcal/mol. Moreover, the Tm in data set [2] was determined as 30.1 °C.
